# Source: PubChem BioAssay (Broad Institute)
# CAL PDZ FP-1 – untagged CAL PDZ binding inhibitors, primary screen, biochemical, fluorescence polarization, HTS; Golgi-associated PDZ and coiled-coil motif-containing protein (Homo sapiens), Q9HD26; purified CAL PDZ, TMR-peptide fluorescence polarization, 1 h; inhibition, % at 24.9 µM; actives 0.92% (n = 300,000); AID 602252, 2012;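 active = mean inhibition of at least 30% with at least half of replicates also reaching 30%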;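 note: 0% = DMSO neutral control and 100% = excess unlabeled competitor peptide PRC23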
# PGC1a acetyl inh – inhibitors of PGC1a acetylation signal, primary screen, cell-based, U2OS, AlphaScreen, inhibitor mode | AlphaScreen anti-acetyl-lysine; with virally co-expressed GCN5 acetyltransferase | inhibition, % at 15.6 µM | actives 0.17% (n = 350,000) | AID 651687, 2012;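 active = every replicate shows inhibition of at least 40%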;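 note: 0% = neutral control wells and 100% = positive control wells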
# ARNT-TACC3 inh – disruptors of ARNT/TACC3 protein interaction, primary screen, biochemical, AlphaScreen, single concentration; Transforming acidic coiled-coil-containing protein 3 (Homo sapiens), Q9Y6A5; AlphaScreen His-ARNT PAS-B/GST-TACC3 binding, luminescence; TACC3 fragment carries E629A point mutation; inhibition, % at 9.99 µM; actives 0.66% (n = 390,000); AID 623870, 2012;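 active = mean inhibition of replicates at least 50% and at least half of replicates each reaching 50%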;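 note: 0% = complete ARNT plus TACC3 wells and 100% = ARNT alone without TACC3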
# CFTR F508del cor – F508del CFTR correction, initial screen, CFBE line, single point | actives 0.36% (n = 350,000) | CFBE cells, YFP halide quenching; stimulated with forskolin plus potentiator P3; % fluorescence drop versus neutral controls | activity (quench increase), % at 7.58 µM;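 active = mean added fluorescence quench of at least 8% versus neutral control, with both replicates also reaching 8%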;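 note: cells transiently co-express mutant CFTR-F508del with the halide-sensitive YFP; corrector assay measuring rescue of mutant channel to the surface after 24 h compound exposure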
# CAL PDZ FP-2 – CAL PDZ peptide-binding inhibitors, primary screen, biochemical, fluorescence polarization, Cer-tagged CAL PDZ, HTS; actives 0.02% (n = 330,000); inhibition, % at 20 µM; Golgi-associated PDZ and coiled-coil motif-containing protein (Homo sapiens), Q9HD26; purified CAL PDZ, TMR-peptide fluorescence polarization, 1 h; AID 504414, 2011;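 active = highest replicate inhibition of at least 40%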;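 note: plate controls were DMSO neutral control wells for no effect and unlabeled competitor peptide control wells for full effect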
#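 Test system: purified CerCALP PDZ construct; Compound dosing: one concentration, 20 µM compound; Also added: TMR-labelled reporter peptide T*-PRC34 bound in PDZ groove; Read-out: inhibition from polarization loss; Controls: unlabelled peptide and DMSO controls; Signal: FP readout, S and P plane fluorescence; Incubation: 1 h at RT.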
# miR-122 sensor – miR-122 Renilla sensor signal increase in Huh7, primary screen, miR-122 inhibitor project, cell-based, single point, plate reader; Huh7 miR-122 Renilla luciferase sensor, 48 h; neutral wells = 0, positive control = 100; activation (reporter increase), % at 12.5 µM; actives 0.3% (n = 340,000); AID 602342, 2012;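 active = mean replicate activation score at least 90 and every replicate individually at or above 90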;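 note: higher luciferase means less miR-122 activity so hits act as miR-122 inhibitors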
# ARNT Alpha ctr – AlphaScreen signal interference compounds, dose response, artefact control for ARNT-TACC3 interaction inhibitor project, biochemical, luminescence, cherry-pick; actives 50% (n = 1,200); AC50, µM (highest dose often 68 µM), for the others: at the top dose activity change, negative = signal decrease; His-ARNT PASB-GST AlphaScreen artifact counter-screen; shares compounds with ARNT-TACC3 inh;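 active = every separate test run was called active for a drop in luminescence, with AC50 within twice the top valid dose, actives reach about 71 µM in these data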
# * marks the source's active call; other numbers are inactive results; · = no result given; [ ] = remark or other dose. Compounds with a hit are over-represented: about 1.7% of the library has one in this group of screens.
SMILES,CAL PDZ FP-1,PGC1a acetyl inh,ARNT-TACC3 inh,CFTR F508del cor,CAL PDZ FP-2,miR-122 sensor,ARNT Alpha ctr
CCOc1ccc(N(CC(=O)Nc2ccc(OC)cc2OC)S(=O)(=O)c2c(C)[nH]c(=O)[nH]c2=O)cc1,-3,6,58*,0,-3,11,10µM*
N#CCCN(C(=O)COC(=O)c1ccc2c(c1)OCO2)c1ccccc1,-1,-3,·,0,1,·,·
O=C(N[C@@H]1CC[C@@H](CCn2cc(-c3ccccn3)nn2)O[C@H]1CO)c1ccc(F)cc1,·,2,75*,1,·,·,47µM*
c1ccc(-c2nnc(-c3ccccn3)nn2)nc1,6,11,74*,-1,2,8,-33%
C#CCOCCOCCOCCNc1nc(N2CCN(C(=O)C([C@@H](C)O)n3cc([C@@H](N)CCCCN)nn3)CC2)nc(N2CCN(C(=O)C([C@@H](C)O)n3cc([C@@H](N)CCCCN)nn3)CC2)n1 (stereo not given in full),1,2,60*,3,1,3,0%
COc1ccc(N(C(=O)c2ccco2)C(C(=O)NC2CCCCC2)c2cccs2)cc1OC (stereo not given),-2,-9,-4,·,-1,0,·
c1ccc(-c2nnc(-c3ccccn3)nc2N2CCC(c3ccccc3)C2)cc1 (stereo not given),·,·,·,·,·,·,4.8µM*
c1ccc(CNc2nc(-c3ccccn3)nnc2-c2ccccc2)cc1,·,·,·,·,·,·,0.79µM*
O=C(N/N=C/c1sc2ccccc2c1O)c1cccc2ccccc12,1,·,55*,·,0,·,69µM*
CN1C(=O)c2cc(NC(=O)Nc3ccccc3F)ccc2OC[C@H]2O[C@H](CC(=O)O)CC[C@@H]21,·,-10,-10,-1,·,-23[16.7 µM],·
Cc1cccc(Nc2nc(-c3ccccn3)cs2)n1,-1,-5,73*,·,1,0,47µM*
Nn1c(SC/C=C/c2ccccc2)nnc1-c1ccccn1,1,2,54*,·,-2,14,60µM*
Cc1nnc(N/N=C/c2ccc(-c3ccc(Br)cc3)o2)n1N,·,18,51*,-5,1,·,-29%
CC(C)C1Cc2c(sc3ncnc(NN)c23)CO1 (stereo not given),-5,5,61*,-2,0,3,17µM*
COc1cc(/C=C2\S/C(=N/S(=O)(=O)c3ccccc3)NC2=O)c([N+](=O)[O-])cc1OC,0,7,9.7*,·,-2,5,-25%
Cc1nonc1CN(C)C(=O)c1cc(COc2ccc(F)cc2Cl)on1,-9,-1,14,4,-1,1,·
CCN(CC)c1ccc(Nc2nc(N3CCOCC3)c3ccccc3n2)cc1,0,10,55*,·,2,-1,5.7µM*
CCCCCCCCNC(=O)CC(NS(=O)(=O)c1ccc(NC(C)=O)cc1)C(C)C (stereo not given),-1,·,·,·,-2,0,·
O=C(Nc1nc(-c2ccccn2)cs1)C1CCCC1,-6,12,59*,-3,-2,6,-15%
C/C(=N\NC(=O)c1cccc2ccccc12)c1ccccn1,6,5,63*,2,-1,28,29µM*
O=C(Nc1nc(-c2ccccc2)cs1)c1cc(-c2ccccc2)on1,·,·,·,·,·,·,-2%[38 µM]
O=C(O)c1cccnc1Cl,-3,6,22,-5,-2,-4,·
CN(C)CCCNC(=O)C[C@H]1CC[C@@H](NS(=O)(=O)c2ccc(F)cc2)[C@H](CO)O1,·,-2,5,3,·,·,·
C[C@H](CO)N1C[C@H](C)[C@H](CN(C)C(=O)Nc2cccc3ccccc23)OCCCC[C@H](C)Oc2ccc(NS(C)(=O)=O)cc2C1=O,·,-12,32,2,·,-7[16.7 µM],·
Cn1cnc(S(=O)(=O)N2C[C@@H](O)COC[C@@H]3O[C@@H](CC(=O)NCc4ccc(F)cc4)CC[C@H]32)c1,·,6,1,-1,·,-4[16.7 µM],·
SMILES,CAL PDZ FP-1,PGC1a acetyl inh,ARNT-TACC3 inh,CFTR F508del cor,CAL PDZ FP-2,miR-122 sensor,ARNT Alpha ctr
COc1ccc2nc(/N=C/c3c(C)[nH]n(-c4ccc(C)cc4)c3=O)sc2c1,2,·,55*,1,-1,2,-37%
CNC[C@@H]1OCCCC[C@H](C)Oc2ccc(N(C)C)cc2C(=O)N([C@@H](C)CO)C[C@@H]1C,·,7,·,0,·,0[16.7 µM],·
Cc1cccc(Oc2ncnc(N)c2[N+](=O)[O-])c1C,1,7,-32,·,0,3,·
N=c1c(C(=O)NCc2ccco2)cc2c(=O)n3ccccc3nc2n1CCc1ccccc1,1,-17,35,·,-1,8,·
C[C@@H]1CN([C@@H](C)CO)C(=O)c2cc(NC(=O)Cn3cnnn3)ccc2O[C@H]1CN(C)C(=O)Nc1ccc2c(c1)OCO2,·,3,-35,1,·,2[16.7 µM],·
COC(=O)C[C@@H]1C[C@H]2c3cc(N(C)C)ccc3O[C@H]2[C@@H](CO)O1,·,13,67*,-4,·,1[16.7 µM],-5%[42 µM]
Cc1ccc(CSc2nc(N)cc(N)n2)cc1,-6,-1,-11,-1,·,1,·
COc1ccc(OC)c(NC(=O)CSc2ccc3nnc(-c4ccccn4)n3n2)c1,·,·,53*,2,0,·,-30%
C[C@@H]1CN([C@@H](C)CO)C(=O)c2cc(NC(=O)CCN3CCOCC3)ccc2O[C@@H]1CN(C)Cc1ccncc1,·,2,51*,0,·,1[16.7 µM],-7%[38 µM]
CCOc1cc(/C=N/Nc2ncc(C)c(=O)[nH]2)ccc1O,11,·,54*,0,0,·,-24%
CCOC(=O)c1ccc(NC(=O)Nc2cccc(C)n2)cc1,0,-14,0,1,-2,1,·
C[C@H](CO)N1C[C@H](C)[C@@H](CN(C)Cc2ccccc2)Oc2ccc(NC(=O)Nc3ccccc3)cc2CC1=O,·,0,12,2,·,-6[16.7 µM],·
